Screening results as filed in PubChem.
The list is not random: actives were taken first. Their share in the collection is about 1.2%.
RAD54 inh: blocks human RAD54 Holliday junction branch migration. Q92698. FAM/BHQ fluorescence. inhibition, % at 10.4 µM. hit rate 0.14% among 360,000;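 active = mean normalized replicate activity at least 40 and at least half of replicates scoring 40 or more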;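 note: inhibitors cause a drop in the FAM fluorescence signal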
FN deposition inh: fibronectin deposition inhibition; AID 743247; hit rate 0.086% among 350,000; AH1F fibroblasts, Alexa488-fibronectin deposition fluorescence, overnight; inhibition, % at 12.6 µM;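 active = mean inhibition across replicates of 30% or more, regardless of how many single replicates reach that level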
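test system = AH1F fibroblasts assembling fluorescent fibronectin matrix | quantity = 10000 AH1F cells per well | buffer or medium = DMEM plus 2% serum, read in PBS | doses = single dose, pinned | incubation = 1 h cell attachment, overnight exposure to compound and label | detection = fluorescence at 485 nm excitation, 525 nm emission | read-out basis = inhibition from reduced deposited-fibronectin fluorescence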
N-glyco inh: N-linked glycosylation inhibition | hit rate 0.23% among 360,000 | D54 ERlucT glycosylation luciferase reporter, 24 h; percent of 100 nM tunicamycin response | reporter increase, % at 12.5 µM;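 active = mean luciferase reporter signal, scaled so untreated is 0 and the glycosylation-blocking control 100, at or above a set limit in every replicate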;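 note: luciferase carries N-glycosylation sites so blocking glycosylation raises the light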
RAD52 inh: inhibitors of human RAD52 DNA annealing. P43351. recombinant RAD52 DNA annealing, FRET fluorescence. inhibition, % at 18.7 µM. hit rate 0.46% among 360,000. AID 651710;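 active = every replicate showing at least 50% inhibition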
NSD2 inh: NSD2 (human) methyltransferase inhibition. O96028. NSD2 peptide methylation, AlphaScreen, 120 min. inhibition, % at 12.5 µM. hit rate 0.54% among 310,000. AID 743445; in the data active = inhibition above about 50%
MLL AF4-AF9 inh: inhibitors of human MLL-AF4/AF9 interaction; P42568; AlphaScreen, biotin-AF4 peptide binding to FLAG-AF9; inhibition, % at 10 µM; hit rate 0.47% among 350,000;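 active = every replicate reaching a set inhibition limit, whatever the replicate mean, cut at about 25% in these data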
Target sequence (P42568 whole entry, looked up): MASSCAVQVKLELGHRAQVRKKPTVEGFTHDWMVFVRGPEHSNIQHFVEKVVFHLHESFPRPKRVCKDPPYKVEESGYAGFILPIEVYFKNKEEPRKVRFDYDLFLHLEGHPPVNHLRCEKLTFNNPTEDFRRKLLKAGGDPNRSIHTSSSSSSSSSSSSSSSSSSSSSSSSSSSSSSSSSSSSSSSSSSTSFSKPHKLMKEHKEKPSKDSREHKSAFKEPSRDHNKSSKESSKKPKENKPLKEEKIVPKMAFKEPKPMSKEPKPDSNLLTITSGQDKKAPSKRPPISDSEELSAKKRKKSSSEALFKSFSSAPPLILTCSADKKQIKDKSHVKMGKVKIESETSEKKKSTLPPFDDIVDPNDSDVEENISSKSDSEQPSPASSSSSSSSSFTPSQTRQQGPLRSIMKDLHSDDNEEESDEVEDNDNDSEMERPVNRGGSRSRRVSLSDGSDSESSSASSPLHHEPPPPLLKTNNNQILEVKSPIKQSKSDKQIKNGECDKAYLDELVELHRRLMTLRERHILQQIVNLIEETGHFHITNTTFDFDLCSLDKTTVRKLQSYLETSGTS
AlphaScreen art: interferes with AlphaScreen signal, flagging NSD2 false positives; shares compounds with NSD2 inh; AlphaScreen artifact counterscreen, preloaded methylated H4 peptide; AC35, µM (highest dose often 10 µM); hit rate 9.4% among 1,500; AID 1053174; call rule not given here
Large screens that a line does not name were inactive (follow-up assays come after a bar, where shown).

CCCCCCCCn1cnc2c(N)c(C)c(C)cc21	NSD2 inh 76.5 (no result: FN deposition inh) | AlphaScreen art inactive
C[n+]1cccc2cccc([O-])c21	NSD2 inh 103 (no result: RAD54 inh) | AlphaScreen art inactive
Cc1cccc(C(=O)NCC(=O)OCc2nnc(-c3ccccc3)o2)c1	NSD2 inh active (no result: RAD54 inh) | AlphaScreen art inactive
NNC(=O)c1nc(-c2ccccc2)cc(-c2ccccc2)n1	N-glyco inh 47, NSD2 inh 54 | AlphaScreen art inactive
COCCn1c(C)cc(C(=O)COC(=O)c2ccc([N+](=O)[O-])o2)c1C	none
O=C1C(O)=C(O)C(=O)c2ccccc21	none (no result: FN deposition inh, NSD2 inh)
Cc1c(-c2ccc(/C=N/NC(=O)C(=O)Nc3ccccc3F)o2)cccc1[N+](=O)[O-]	NSD2 inh 64.2 | AlphaScreen art inactive
CCN(CC)CCNC(=O)/C(=C\c1cccn1C)NC(=O)c1cccs1	NSD2 inh 55 (no result: RAD54 inh) | AlphaScreen art inactive
Cc1noc(C)c1NC(=O)N[C@H]1CC[C@H](CCNC(=O)C2CCCCC2)O[C@@H]1CO	none (no result: N-glyco inh, NSD2 inh)
O=C(CN1CCN(c2ccccc2F)CC1)c1ccc(O)c(O)c1	NSD2 inh 94.8 | AlphaScreen art inactive
COc1cc(NC(=O)COC(=O)CNC(=O)c2ccc(C)cc2)c(C)cc1[N+](=O)[O-]	NSD2 inh 58.8 (no result: RAD54 inh) | AlphaScreen art inactive
Cc1cccc(-c2ccc([C@@H]3[C@@H](CO)N4CCCCN(C(=O)NC(C)C)C[C@@H]34)cc2)c1	none (no result: FN deposition inh, N-glyco inh, NSD2 inh)
COc1cc(CC(=O)NCC2COc3ccccc3O2)cc(OC)c1OC (centres undefined)	NSD2 inh 54 (no result: RAD54 inh) | AlphaScreen art inactive
Cc1c(CN(C)C)c2c(n1Cc1ccccc1)C(=O)c1ccccc1-2	NSD2 inh 93 (no result: FN deposition inh, RAD52 inh, MLL AF4-AF9 inh) | AlphaScreen art 5.7µM
CCOc1ccc(NC2=C(OC)C(=O)c3ccccc3C2=O)cc1	NSD2 inh 53.0 (no result: RAD54 inh, RAD52 inh, MLL AF4-AF9 inh) | AlphaScreen art 3.74µM
CC(=O)N(C)C[C@@H]1Oc2cc(C#CC(C)(C)O)ccc2S(=O)(=O)N([C@H](C)CO)C[C@H]1C	none (no result: N-glyco inh, NSD2 inh)
Cc1cc(C)n(CC(O)COc2c(C)cccc2C)n1 (centres undefined)	NSD2 inh 55 (no result: RAD54 inh) | AlphaScreen art inactive
Cc1noc(C)c1NC(=O)N(C)C[C@H]1Oc2cc(C#CCC(C)C)ccc2S(=O)(=O)N([C@H](C)CO)C[C@@H]1C	none (no result: FN deposition inh, N-glyco inh, NSD2 inh)
O=C(COC(=O)c1ccc([N+](=O)[O-])o1)NC1CCS(=O)(=O)C1 (centres undefined)	NSD2 inh 74 (no result: RAD54 inh) | AlphaScreen art inactive
Cc1ccc2nc(-c3ccc(O)c(O)c3)cn2c1	NSD2 inh 55.3 | AlphaScreen art inactive
O=C(NC1CCCC1)N1CC(=O)N2[C@H](CO)[C@@H](c3ccc(/C=C/c4ccccc4)cc3)[C@@H]2C1	none (no result: RAD54 inh, FN deposition inh, N-glyco inh, NSD2 inh)
CCCN(CCC)CCCNC(=O)c1ccc(CS(=O)(=O)c2c(Cl)cccc2Cl)o1	NSD2 inh 63 | AlphaScreen art inactive
CO[C@H]1CN(C)C(=O)c2cc(NC(=O)Nc3cccc(Cl)c3)ccc2OC[C@H](C)N(C)C[C@H]1C	none (no result: N-glyco inh, NSD2 inh)
COc1cccc(C2=NOC(C(=O)NC(C)(C)C)C2)c1 (centres undefined)	none (no result: RAD54 inh, RAD52 inh, MLL AF4-AF9 inh)
O=C(Nc1nnc(SCc2cccc3ccccc23)s1)C1COc2ccccc2O1 (centres undefined)	NSD2 inh 63 | AlphaScreen art inactive
Cc1ccc2nc(-c3ccccc3)cn2c1	none (no result: FN deposition inh, RAD52 inh, NSD2 inh, MLL AF4-AF9 inh)
C[C@H](CO)N1C[C@H](C)[C@@H](CN(C)Cc2ccc(Oc3ccccc3)cc2)Oc2c(NC(=O)c3ccc(-c4nccs4)cc3)cccc2C1=O	none (no result: FN deposition inh, N-glyco inh, NSD2 inh)
FC(F)(F)c1ccc(N/N=C/c2cccnc2)nc1	NSD2 inh 116 | AlphaScreen art inactive
O=C1C(Cl)=C(NCCN2CCCCC2)C(=O)c2ccccc21	NSD2 inh 57.9 (no result: RAD54 inh, FN deposition inh, RAD52 inh, MLL AF4-AF9 inh) | AlphaScreen art inactive
COc1ccc(CN(C)C[C@H]2OCCCC[C@@H](C)Oc3ccc(NC(=O)Nc4ccccc4)cc3C(=O)N([C@@H](C)CO)C[C@H]2C)cc1	none (no result: N-glyco inh, RAD52 inh, NSD2 inh, MLL AF4-AF9 inh)
C[C@H](CO)N1C[C@H](C)[C@@H](CN(C)C(=O)c2ccncc2)OCCCC[C@H](C)Oc2ccc(NC(=O)NC3CCCCC3)cc2C1=O	none (no result: FN deposition inh, N-glyco inh, RAD52 inh, NSD2 inh, MLL AF4-AF9 inh)
COc1ccc(-c2csc(Nc3ccc(S(=O)(=O)Nc4cc(C)on4)cc3)n2)cc1C	NSD2 inh 63 (no result: RAD54 inh) | AlphaScreen art inactive
COc1ccc2c3c(n(C)c2c1)[C@H](CO)N(CC1CCOCC1)CC31CN(CC2CCOCC2)C1	none (no result: RAD54 inh, FN deposition inh, N-glyco inh, NSD2 inh)
COc1ccc(C2CC(c3ccc(Cl)cc3)=NN2C(C)=O)cc1 (centres undefined)	NSD2 inh 54 | AlphaScreen art inactive
COc1ccc(CN(C)C[C@H]2Oc3c(NS(C)(=O)=O)cccc3C(=O)N([C@@H](C)CO)C[C@@H]2C)cc1	none (no result: FN deposition inh, N-glyco inh, NSD2 inh)
COc1ccc(-n2nnnc2-c2cnc(N3CCCC3)nc2C(F)(F)F)cc1	NSD2 inh 52 (no result: RAD52 inh, MLL AF4-AF9 inh) | AlphaScreen art inactive
O=C(NC(c1ccc(Cl)cc1)c1cc(Cl)c2cccnc2c1O)c1cccnc1 (centres undefined)	NSD2 inh 62.7 (no result: RAD52 inh, MLL AF4-AF9 inh) | AlphaScreen art inactive
COCC(=O)Nc1ccc2c(c1)C(=O)N(C)C[C@H](OC)[C@@H](C)CN(Cc1cncnc1)[C@@H](C)CO2	none (no result: N-glyco inh, NSD2 inh)
Cc1ccc(Cn2c(SCC(=O)NCC3CCCO3)nc3c2c(=O)n(C)c(=O)n3C)cc1 (centres undefined)	NSD2 inh 51 | AlphaScreen art inactive
CC1CN(C(=O)COC(=O)/C=C/c2ccccc2)CC(C)O1 (centres undefined)	NSD2 inh 61 | AlphaScreen art inactive
COCC(=O)Nc1ccc2c(c1)OC[C@@H](C)N(Cc1cncnc1)C[C@H](C)[C@@H](OC)CN(C)C2=O	none (no result: RAD54 inh, N-glyco inh, RAD52 inh, NSD2 inh, MLL AF4-AF9 inh)
